According to ChEMBL document CHEMBL1123904, “Synthesis, structure, and biological activity of certain 2-deoxy-beta-D-ribo-hexopyranosyl nucleosides and nucleotides” (J Med Chem, 1987):
pKi: −log10 of the molar value.

Columns and labels:
[1] = test system: Measles morbillivirus; test: In vitro antiviral activity Virus rating (VR) determined by comparing CPE development in drug-treated cells (T) and virus control cells (C) against, measles; assay type: functional
How it was run: (§1)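 Vero (African green monkey kidney) cells in 10% FBS DMEM, seeded 4 × 10^4 cells/well, confluent over 24 h at 37 °C, 5% CO2. Virus (amount giving full monolayer destruction in 72 h; HSV-2 strain 333, measles Edmonston, para 3 C243) adsorbed 30 min. Compound added after adsorption at seven 0.5-log steps, final 5 × 10^-6 to 5 × 10^-3 M. Duplicate infected wells, single uninfected wells for toxicity.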

[2] = test system: Human alphaherpesvirus 2; test: In vitro antiviral activity Virus rating (VR) determined by comparing CPE development in drug-treated cells (T) and virus control cells (C) against, Herpes simplex virus-2; assay type: functional; how it was run: as §1
[3] = test system: Vaccinia virus; test: In vitro antiviral activity Virus rating (VR) determined by comparing CPE development in drug-treated cells (T) and virus control cells (C) against, Vaccinia virus; assay type: functional, Orthopoxvirus vaccinia
[4] = test system: Human respirovirus 3; test: In vitro antiviral activity Virus rating (VR) determined by comparing CPE development in drug-treated cells (T) and virus control cells (C) against, parainfluenza type 3 (para 3); assay type: functional; how it was run: as §1
[5] = target: T1, Adenosine deaminase (Bos taurus, UniProt P56658); test: Ability to inhibit adenosine deaminase
T1 sequence (P56658 whole entry): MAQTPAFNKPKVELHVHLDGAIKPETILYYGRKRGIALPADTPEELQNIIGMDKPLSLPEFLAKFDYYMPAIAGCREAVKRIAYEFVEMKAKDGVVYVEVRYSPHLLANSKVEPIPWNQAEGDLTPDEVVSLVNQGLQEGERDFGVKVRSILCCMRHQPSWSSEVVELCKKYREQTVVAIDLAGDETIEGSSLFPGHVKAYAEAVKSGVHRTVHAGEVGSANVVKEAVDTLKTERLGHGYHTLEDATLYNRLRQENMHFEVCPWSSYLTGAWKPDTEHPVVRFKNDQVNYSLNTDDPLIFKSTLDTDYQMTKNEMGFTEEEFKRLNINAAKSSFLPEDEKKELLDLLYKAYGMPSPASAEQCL
How it was run: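 Calf intestine adenosine deaminase; substrate and inhibitor kinetic parameters measured spectrophotometrically.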

[6] = Ability of inhibit mammalian uridine phosphorylase

| Compound | VR [1] | VR [2] | VR [3] | VR [4] | pKi [5] | pKi [6] |
| --- | --- | --- | --- | --- | --- | --- |
| Nc1nc(N)c2ncn(C3CC(O)C(O)C(CO)O3)c2n1 (stereo not given) | 0.54 | 0.62 | 0.22 | 0.25 |  |  |
| OC[C@H]1O[C@@H](n2cnc3c(O)ncnc32)C[C@@H]1O [DEOXYINOSINE] |  |  |  |  | 3.82 |  |
| O=c1ccn(C2CC(O)C(O)C(CO)O2)c(=O)[nH]1 (stereo not given) | 0 | 0.06 | 0.25 | 0 |  |  |
| Nc1ccn(C2CC(O)C(O)C(CO)O2)c(=O)n1 (stereo not given) | 0.5 | 0 | 0 | 0.15 |  |  |
| O=c1ccn(C2CC(O)C(O)C(COP(=O)(O)O)O2)c(=O)[nH]1 (stereo not given) | 0.44 | 0.74 | 0.28 | 0.64 |  |  |
| Nc1ncnc2ncn(C3CC(O)C(O)C(CO)O3)c12 (stereo not given) | 0 | 0.08 | 0.22 | 0 |  |  |
| OC[C@H]1O[C@@H](n2cnc3c(O)ncnc32)[C@H](O)[C@@H]1O [INOSINE] |  |  |  |  | 3.30 |  |
| Nc1ncnc2c1ncn2C1CC(O)C(O)C(COP(=O)(O)O)O1 (stereo not given) | 0.24 | 0.44 | 0 | 0.16 |  |  |
| OCC1OC(n2cnc3c(O)ncnc32)CC(O)C1O (stereo not given) | 0 | 0.07 | 0.1 | 0.06 |  |  |
| Nc1nc(O)c2ncn(C3CC(O)C(O)C(CO)O3)c2n1 (stereo not given) | 0.3 | 1.06 | 0.19 | 0 |  |  |
| Nc1ncnc2c1ncn2C1CC(O)C(O)C(CO)O1 (stereo not given) | 0.9 | 0 | 0 | 0.35 |  |  |
| Cc1cn(C2CC(O)C(O)C(CO)O2)c(=O)[nH]c1=O (stereo not given) |  |  |  |  |  | 4.92 |
| Nc1ncnc2c1ncn2[C@@H]1C=C(CO)[C@@H](O)[C@H]1O [NEOPLANOCIN A] | 0.75 | 1.39 | 1.38 | 1.6 |  |  |
| Nc1nc(Cl)nc2c1ncn2C1CC(O)C(O)C(CO)O1 (stereo not given) | 0.05 | 0.34 | 0.04 | 0 |  |  |
| Nc1ccn(C2CC(O)C(O)C(COP(=O)(O)O)O2)c(=O)n1 (stereo not given) | 0.06 |  | 0.25 | 0.28 |  |  |
